What was measured:
[1] = Alkylating activity (0.1 mM) was determined at pH 7.4; expressed as OD (540n m)/mM of drug); type: ADME; details: pH 7.4, 100 µM
Procedure, shortened: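 Alkylation read as OD at 540 nm per mM of drug. Drug at 0.1 mM was pre-incubated with NBP in TRIS buffer pH 7.4 for 2 h at 37 °C, then triethylamine/acetone was added.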

K562 = experiment: Cytotoxic effect in K562 cells; details: Homo sapiens
[2] = molecular target: Tyrosine-protein kinase ABL (Homo sapiens, UniProt P00519+P42684); experiment: Inhibition of Abl tyrosine kinase; type: protein assay

SMILES	Alkylating activity [1]	IC50 (K562) [µM]	IC50 [2] [µM]
Cn1nnc2c(C(N)=O)ncn2c1=O [TEMOZOLOMIDE]	0.0013	156	> 100
Cc1ccc(NC(=O)c2ccc(N=NN(C)CO)cc2)cc1Nc1nccc(-c2cccnc2)n1	0.0015	–	–
COCC/N=N/Nc1cccc(Nc2nccc(-c3cccnc3)n2)c1	–	5.39	8.6
Cc1ccc(NC(=O)c2ccc(/N=N/N(C)CCCl)cc2)cc1Nc1nccc(-c2cccnc2)n1	0.00014	17.4	0.8496
Cc1ccc(NC(=O)c2ccc(/N=N/N(C)C)cc2)cc1Nc1nccc(-c2cccnc2)n1	0.0002	2.16	0.1946
c1cc(N/N=N/CCN2CCOCC2)cc(Nc2nccc(-c3cccnc3)n2)c1	–	10.1	10
Cc1ccc(NC(=O)c2ccc(CN3CCN(C)CC3)cc2)cc1Nc1nccc(-c2cccnc2)n1 [IMATINIB]	–	0.11	–
Nc1cccc(Nc2nccc(-c3cccnc3)n2)c1	–	21.7	> 10
Nc1ccc(C(=O)Nc2cccc(Nc3nccc(-c4cccnc4)n3)c2)cc1	–	9.88	4.89
Cc1ccc(NC(=O)c2ccc(N)cc2)cc1Nc1nccc(-c2cccnc2)n1	0.0002	68	> 10
COCCN=NNc1ccc(C(=O)Nc2cccc(Nc3nccc(-c4cccnc4)n3)c2)cc1	0.0002	16.2	0.903
